# Assay outcomes from PubChem BioAssay.
# Compounds with a hit are over-represented: about 2.5% of the library has one in this group of screens.
# TbMetRS inhib: T. brucei MetRS inhibitors, primary screen, biochemical, luminescence; methionyl-tRNA synthetase (Trypanosoma brucei brucei); purified T. brucei MetRS, ATP depletion, Kinase-Glo luminescence; inhibition, % at 11.9 µM; actives 0.4% (n = 360,000);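 active = inhibition above a per-plate cutoff of the control wells' mean inhibition plus 3 SD, cut at about 5.5% in these data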;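 also: 0% = DMSO wells median and 100% = median of wells with control inhibitor compound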
#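 Test system – parasite MetRS enzyme · Reagent – substrates ATP, L-methionine and bulk Escherichia coli tRNA · Doses – 11.9 µM compound single dose, 0.9% DMSO · Times – 15 min enzyme-compound preincubation, 2 h reaction, 10 min detection, 25 °C · Signal – Kinase-Glo luminescence, ATP depletion format · Controls – DMSO-only wells as low control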
# MC4R ag barr: MC4R agonists recruiting beta-arrestin, primary screen, cell-based, luminescence, agonist arm of biased-ligand search. activation, % at 8.9 µM. U2OS MC4R beta-arrestin complementation; percent of melanotan II response, DMSO zero. Melanocortin receptor 4 (Homo sapiens), P32245. actives 0.98% (n = 360,000). AID 540308, 2011;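 active = activation above a per-plate cutoff, the mean activation of sample wells on that plate plus 3 SD, cut at about 8% in these data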
# Target sequence (P32245 whole entry, looked up): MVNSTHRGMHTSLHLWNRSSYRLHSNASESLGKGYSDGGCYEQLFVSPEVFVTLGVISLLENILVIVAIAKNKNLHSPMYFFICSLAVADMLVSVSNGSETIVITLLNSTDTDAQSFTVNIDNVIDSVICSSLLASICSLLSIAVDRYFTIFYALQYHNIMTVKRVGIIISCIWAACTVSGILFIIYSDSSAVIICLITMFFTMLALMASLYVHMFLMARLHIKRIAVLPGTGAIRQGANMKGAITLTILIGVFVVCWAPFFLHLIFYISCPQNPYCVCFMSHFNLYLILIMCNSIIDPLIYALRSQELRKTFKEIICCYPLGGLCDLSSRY
# Bfl-1 A1 inh: caspase 3/7 activation in MEF A1-2A-BIM cells, primary screen, A1 inhibitor project, cell-based, luminescence, HTS; Caspase-Glo 3/7 luminescence, 3 h; percent of clofoctol response, vehicle zero; caspase activation, % (concentration not given with the values); actives 0.066% (n = 330,000);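 active = over half of replicate activation scores above 10%, or exactly half above 10 with the replicate mean above 10; inconclusive = replicate mean below 10 yet half the replicates above 10; inactive = over half of replicates below 10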
# MC4R antag cAMP: MC4R antagonists of cAMP signaling, primary screen, cell-based, TR-FRET, antagonist arm of biased-ligand search. actives 0.48% (n = 360,000). inhibition, % at 6.5 µM. MC4R-expressing cells, MTII-stimulated cAMP, LANCE TR-FRET;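 active = inhibition above its plate's cutoff, the mean of tested wells on that plate plus 3 SD, cut at about 29% in these data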;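 also: 0% = Melanotan II alone and 100% = Melanotan II plus saturating MCL0020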
#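 Material: U2OS-MC4R stable cell line | Reagent: Melanotan II challenge after compound preincubation | Doses: One concentration, 6.5 µM nominal | Incubation: 30-min compound preincubation, 1-h Melanotan II challenge, 1-h detection, room temperature | Signal: TR-FRET cAMP assay | Replicates: One well per compound, no replicates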
# NLRP3 yeast inh: NALP3 inflammasome inhibitors in reconstituted yeast, primary screen, luminescence, uHTS; actives 0.39% (n = 330,000); AID 2825, 2010; Yeast reconstituted NLRP3/ASC/caspase-1, beta-gal luminescence, 24 h; inhibition, % at 10 µM;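 active = inhibition of 50% or more; inactive = inhibition below 50%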;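 also: plate controls were induced DMSO wells for no effect and uninduced yeast grown without galactose for full effect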
# NALP1 yeast inh: NALP1 inflammasome inhibitors in reconstituted yeast, colorimetric, S. cerevisiae, triplicate retest; S. cerevisiae NALP1/ASC/caspase-1 growth, X-gal OD620, 72 h; inhibition, % at 10 µM; actives 0.61% (n = 280,000); in the data active = inhibition mostly above about 24%, no sharp cut-off; inactive = mostly below about 32%
# Starred values were filed as active, the others as inactive; ? = inconclusive; / = no result given.
SMILES,TbMetRS inhib,MC4R ag barr,Bfl-1 A1 inh,MC4R antag cAMP,NLRP3 yeast inh,NALP1 yeast inh
CNC(=O)N(C)c1ccc(C(O)(C(=O)OC)C(F)(F)F)cc1 (centres undefined),0.2,-1.7,0.0,11.6,0.9,42.3*
CCOc1c(Cl)cc(CNCCc2c[nH]c3ccccc23)cc1OC,-0.6,-1.4,-0.4,-0.5,14.7,-5.7
CC(C)CC(=O)NC(Oc1ccc(Cl)cc1)C(Cl)(Cl)Cl (centres undefined),0.1,8.5*,-0.5,11.8,-2.3,-0.7
Cc1c(C)c2ccc(OCC(=O)N3C[C@H]4C[C@@H](C3)c3cccc(=O)n3C4)cc2oc1=O,-2.6,1.7,0.0,-1.1,10.6,40.3*
CC(C)c1cc(Br)c(NC(=O)Nc2cccnc2)c(Br)c1,0.0,-0.4,0.2,-3.4,13.7,2.4
c1ccc2c(c1)CSc1ccccc1C2C1=NCCN1 (centres undefined),-0.7,-0.9,1.6,17.9,3.8,7.0
COc1cc(/C=C(/C)[N+](=O)[O-])ccc1OCc1ccccc1Cl,-0.3,-5.5,?,32.1*,16.0,84.3
CC12CC(O)C3C(CCC4=CC(=O)CCC43C)C1CCC2=O (centres undefined),-0.2,-1.6,/,-1.0,/,/
CCCCOc1ccc(CCN)cc1Cl,-0.5,8.3*,0.3,5.3,41.0,47.5*
CC(O)(CS(=O)(=O)c1cccc(C(F)(F)F)c1)C(=O)Nc1cccc(C(F)(F)F)c1 (centres undefined),-0.3,10.0*,0.7,4.3,6.4,2.3
CC(OC(=O)c1cn(C)c2ccccc12)C(=O)N(C)c1ccccc1 (centres undefined),-0.7,-4.2,/,0.5,9.9,/
Brc1ccc2c(c1)C(OC1CN3CCC1CC3)c1ccccc1CS2 (centres undefined),-0.7,-0.3,-1.1,3.3,7.3,57.3*
O=Cc1c(C(=O)O)n(Cc2ccc(F)cc2Cl)c2ccccc12,1.5,-0.2,0.3,8.4,18.1,-1.5
C/C1=C\[C@@H](C)C/C=C/[C@H]2[C@@H]3O[C@]3(C)[C@@H](C)[C@H]3[C@H](Cc4c[nH]c5ccccc45)NC(=O)[C@]32C(=O)/C=C/C(=O)[C@@H]1O,-0.1,-1.6,10.6*,-13.2,-7.0,4.7
CCCC1(CCO)C(=O)NC(=S)NC1=O,-0.1,-1.7,/,-2.9,/,/
Cc1nc2ccc(Cl)cc2c(=O)n1-c1cccc(Cl)c1,-0.9,1.5,0.1,-6.4,13.7,8.9
CC(OC(=O)c1cn(C)c2ccccc12)C(=O)N1CCCC1 (centres undefined),-0.2,1.6,0.1,-1.8,19.3,/
Cc1ccc(NC(=O)c2cc(-c3ccccc3)n(CCCN3CCOCC3)c2C)cc1,-0.3,-0.7,0.8,0.4,10.6,37.3*
CCCC(C)C1(CC)C(=O)NC(=Nc2ccc(F)cc2)NC1=O (centres undefined),0.6,-0.9,-0.7,2.8,10.7,29.4
CC(=O)OC1CC[C@]2(C#N)[C@H]3CC[C@]4(C)[C@H](C5C=CC(=O)O5)CCC4(O)C3CCC2(O)C1 (some centres undefined),-0.7,14.3*,1.3,14.7,5.6,9.1
Cc1cc(C)c2c(ccc3cccc[n+]32)c1,-0.3,-1.6,-0.6,-2.3,-4.7,/
COc1cc(/C=C/[N+](=O)[O-])ccc1O,-0.4,-4.0,-0.2,3.1,22.6,93.6*
